{"source": "paper PMC8146373", "about": "(Biochemical pharmacology, 2021)", "key": {"GLP-1R [1]": {"target": "T1, GLP-1R (Homo sapiens, UniProt P43220)", "T1 sequence (P43220 24-463)": "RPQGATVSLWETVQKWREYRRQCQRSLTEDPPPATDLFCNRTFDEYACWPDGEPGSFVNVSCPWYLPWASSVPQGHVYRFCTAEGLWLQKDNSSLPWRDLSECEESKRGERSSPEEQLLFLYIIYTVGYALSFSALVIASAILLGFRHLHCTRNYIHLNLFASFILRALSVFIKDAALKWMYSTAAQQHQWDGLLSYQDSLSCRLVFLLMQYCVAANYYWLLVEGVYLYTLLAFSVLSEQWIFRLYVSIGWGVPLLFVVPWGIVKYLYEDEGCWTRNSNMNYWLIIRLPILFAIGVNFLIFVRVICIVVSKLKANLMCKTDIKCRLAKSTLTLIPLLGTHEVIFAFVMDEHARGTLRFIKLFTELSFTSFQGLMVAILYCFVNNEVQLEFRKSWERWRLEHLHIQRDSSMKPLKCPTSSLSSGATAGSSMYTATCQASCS", "assay": "cAMP wash-out experiment, GLP-1R-overexpressing HEK-293T cells", "type": "cell-based", "details": "25 μM compound, triple wash"}, "GLP-1R [2]": {"target": "T2, GLP-1R (Rattus norvegicus, UniProt P32301)", "T2 sequence (P32301 22-463)": "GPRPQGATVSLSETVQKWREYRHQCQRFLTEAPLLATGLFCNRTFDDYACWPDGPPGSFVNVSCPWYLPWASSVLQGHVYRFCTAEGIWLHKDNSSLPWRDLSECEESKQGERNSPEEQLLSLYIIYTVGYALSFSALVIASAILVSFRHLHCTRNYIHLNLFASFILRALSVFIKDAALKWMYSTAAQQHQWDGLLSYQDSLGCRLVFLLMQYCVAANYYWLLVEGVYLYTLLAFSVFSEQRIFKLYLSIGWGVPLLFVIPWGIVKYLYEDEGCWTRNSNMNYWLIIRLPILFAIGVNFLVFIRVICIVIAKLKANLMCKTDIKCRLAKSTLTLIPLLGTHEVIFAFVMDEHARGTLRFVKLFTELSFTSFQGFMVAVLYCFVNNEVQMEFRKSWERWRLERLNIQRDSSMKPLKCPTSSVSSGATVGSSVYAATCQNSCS", "assay": "cAMP assay", "type": "cell-based", "details": "INS-1 cells, 12.5 μM compound", "how_it_was_run": "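INS-1 832/13 cells (passage 18–29) were detached at 80–90% confluency, spun 300xg for 3 min and diluted in stimulation buffer. […] Cells were incubated 30 min at RT. LANCE Ultra detection (Eu-cAMP, ULight antibody) was read as TR-FRET after 60 min at RT.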"}, "GLP-1R [3]": {"target": "T1, GLP-1R", "assay": "Allosteric activity studies", "type": "cell-based"}, "SCTR [4]": {"target": "T3, SCTR (Homo sapiens, UniProt P47872)", "T3 sequence (P47872 23-440)": "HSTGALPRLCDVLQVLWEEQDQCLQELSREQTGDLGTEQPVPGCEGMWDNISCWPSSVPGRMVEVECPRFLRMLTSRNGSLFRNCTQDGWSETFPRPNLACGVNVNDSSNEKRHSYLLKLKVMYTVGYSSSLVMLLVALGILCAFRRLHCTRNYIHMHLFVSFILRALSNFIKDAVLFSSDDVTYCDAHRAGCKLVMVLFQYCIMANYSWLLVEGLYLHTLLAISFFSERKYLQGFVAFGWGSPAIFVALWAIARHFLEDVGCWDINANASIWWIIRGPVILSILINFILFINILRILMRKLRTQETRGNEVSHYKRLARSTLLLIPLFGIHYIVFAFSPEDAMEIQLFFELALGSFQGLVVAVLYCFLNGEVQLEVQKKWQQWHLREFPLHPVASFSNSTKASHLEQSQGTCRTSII", "assay": "SCTR PAM", "type": "cell-based"}, "GLP-1R [5]": {"target": "T1, GLP-1R", "assay": "GLP-1R agonist cAMP accumulation assay, GLP-1R-overexpressing HEK-293T cells", "type": "cell-based"}, "SCTR K317C": {"target": "SCTR K317C (Homo sapiens, UniProt P47872, K338C)", "sequence (P47872 22-440 K338C limits assumed)": "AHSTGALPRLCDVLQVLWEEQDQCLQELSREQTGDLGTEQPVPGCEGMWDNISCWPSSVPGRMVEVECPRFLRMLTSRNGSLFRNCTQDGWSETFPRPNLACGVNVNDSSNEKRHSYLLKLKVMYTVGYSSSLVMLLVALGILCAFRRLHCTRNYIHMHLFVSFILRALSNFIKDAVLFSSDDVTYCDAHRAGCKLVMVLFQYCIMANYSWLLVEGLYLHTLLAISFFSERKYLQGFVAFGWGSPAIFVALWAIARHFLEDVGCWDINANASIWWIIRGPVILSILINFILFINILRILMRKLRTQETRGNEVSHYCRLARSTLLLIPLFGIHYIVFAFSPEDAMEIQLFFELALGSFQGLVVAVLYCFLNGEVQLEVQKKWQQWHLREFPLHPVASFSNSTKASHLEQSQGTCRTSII", "sequence (P09683 28-54 partner limits assumed)": "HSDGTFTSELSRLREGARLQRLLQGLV", "assay": "Mutational study, cAMP assay in HEK-293 cells transiently expressing SCTR K317C", "type": "cell-based", "details": "12.5–25 μM compound"}, "GLP-1R C347A": {"target": "GLP-1R C347A (Homo sapiens, UniProt P43220, C347A)", "sequence (P43220 24-463 C347A)": "as the sequence (P43220 24-463) above, with C324A counted along it", "type": "cell-based", "details": "12.5–25 μM compound", "how_it_was_run": "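HEK-293 cells were transfected with 0.5 μg DNA/well of GLP-1R WT or C347A construct and harvested after 24 h into stimulation buffer. Cells were added to wells with DMSO or 12.5–25 μM compound. […] HTRF cAMP readout; four-parameter variable-slope fit; duplicates, ≥3 experiments.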"}, "INS-1 832/13 cells": {"tested_on": "INS-1 832/13 cells", "assay": "Glucose stimulated insulin secretion", "type": "cell-based, rat", "details": "20 μM compound, 15 mM glucose"}, "SCTR K317A": {"target": "SCTR K317A (Homo sapiens, UniProt P47872, K338A)", "sequence (P47872 22-440 K338A limits assumed)": "as the sequence (P47872 22-440 K338C limits assumed) above, with C317A counted along it", "assay": "Mutational study, cAMP assay in HEK-293 cells transiently expressing SCTR K317A", "type": "cell-based", "details": "12.5–25 μM compound"}, "SNAP-SCTR": {"target": "SNAP-SCTR (Homo sapiens, UniProt P47872)", "sequence (P47872 23-440)": "as the sequence (P47872 23-440) above", "assay": "TR-FRET SNAP-SCTR competition binding with Fluo-Sec, HEK-293 SNAP-SCTR membranes"}, "SCTR [6]": {"target": "T3, SCTR", "assay": "SCTR Sec-FL", "type": "cell-based"}, "GLP-1R [7]": {"target": "T1, GLP-1R", "assay": "GLP-1R PAM", "type": "cell-based"}}}
{"smiles": "CC[S+]([O-])c1nc(-c2cccc(OCc3ccccc3)c2)cc(C(F)(F)F)n1", "note": "(stereo not shown) [BETP, 4-(3-(Benzyloxy)phenyl)-2-(ethylsulfinyl)-6-(trifluoromethyl)pyrimidine]", "values": [{"measurement": "intrinsic activity (elevation of basal response), added before or after the wash step", "setting": "GLP-1R [1]", "value": "substantial intrinsic activity"}, {"measurement": "effect on GLP-1 treatment", "setting": "GLP-1R [2]", "value": "did not show a significant positive effect"}, {"measurement": "increase of efficacy of GLP-1(9–36)", "setting": "GLP-1R [2]", "value": 106, "unit": "%"}, {"measurement": "receptor activation by GLP-1(9–36) in presence of compound", "setting": "GLP-1R [2]", "value": "around 50%"}, {"measurement": "Kb", "setting": "GLP-1R [3]", "value": 3, "unit": "µM"}, {"measurement": "cooperativity factor α, GLP-1(9–36)", "setting": "GLP-1R [3]; GLP-1R-overexpressing cells", "value": 137}, {"measurement": "cooperativity factor β, GLP-1(9–36)", "setting": "GLP-1R [3]; GLP-1R-overexpressing cells", "value": 5.5}, {"measurement": "EC50", "setting": "SCTR [4]", "value": "24 ± 12", "unit": "µM"}, {"measurement": "Emax", "setting": "SCTR [4]; CHO-K1, read-out: SCTR PAM (3-pep mix) Emax", "value": "51 ± 25", "unit": "%"}, {"measurement": "EC50", "setting": "GLP-1R [5]", "value": "0.8 ± 0.6", "unit": "µM"}, {"measurement": "GLP-1R agonist Emax", "setting": "GLP-1R [5]; cAMP, no peptide ligand, mean ± SD, n.d. = not detected", "value": "91 ± 16", "unit": "%"}, {"measurement": "potentiating effects at SCTR K317C compared to WT", "setting": "SCTR K317C", "value": "neither mutating Lys-317 to alanine nor to cysteine had an impact"}, {"measurement": "cooperative (PAM) effects on GLP-1(9–36) at GLP-1R C347A compared to WT", "setting": "GLP-1R C347A", "value": "eradicated"}, {"measurement": "intrinsic agonist activity at GLP-1R C347A compared to WT", "setting": "GLP-1R C347A", "value": "eradicated"}, {"measurement": "insulin secretion with GLP-1(9–36) co-stimulation", "setting": "INS-1 832/13 cells; 1 μM GLP-1(9–36)", "value": "elevated insulin secretion"}, {"measurement": "interaction between compound and GLP-1(9–36) treatment (two-way ANOVA)", "setting": "INS-1 832/13 cells", "value": "significant interactions"}, {"measurement": "insulin secretion in the absence of GLP-1(9–36)", "setting": "INS-1 832/13 cells; vs DMSO", "value": "significantly enhanced"}, {"measurement": "potentiating effects at SCTR K317A compared to WT", "setting": "SCTR K317A", "value": "neither mutating Lys-317 to alanine nor to cysteine had an impact"}, {"measurement": "EC50", "setting": "SNAP-SCTR", "value": "17 ± 14", "unit": "µM"}, {"measurement": "Emax", "setting": "SNAP-SCTR; read-out: SNAP-SCTR Binding Emax", "value": "152 ± 11", "unit": "%"}, {"measurement": "EC50", "setting": "SCTR [6]", "value": "31 ± 19", "unit": "µM"}, {"measurement": "Emax", "setting": "SCTR [6]; CHO-K1, read-out: SCTR Sec-FL (PAM) Emax", "value": "42 ± 2", "unit": "%"}, {"measurement": "EC50", "setting": "GLP-1R [7]", "value": "0.8 ± 0.2", "unit": "µM"}, {"measurement": "selectivity toward GLP-1Rs (over SCTR PAM potency)", "setting": "GLP-1R [7]; GLP-1R EC50 vs SCTR PAM EC50", "value": 30, "unit": "fold"}, {"measurement": "GLP-1R PAM (GLP-1) Emax", "setting": "GLP-1R [7]; cAMP, EC20 of GLP-1, mean ± SD, n.d. = not detected", "value": "76 ± 22", "unit": "%"}]}
